The source made the active and inactive calls. The calls are words filed in the database; no cut-off is given here.
Experiments:
Mus musculus [1] = experiment: % EMT-6 tumor edema response induced in BALB/c mice after ZnPc and Photofrin-mediated photodynamic therapy (PDT) at a concentration of 1 umol/kg; Extensive; assay type: functional, organism-based; conditions: tested as the Zn salt or complex
Method in brief: (§1)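 Male BALB/c mice (18–22 g), shaved and depilated, bore EMT-6 tumors from intradermal injection of 2 × 10⁵ cells into each hind thigh. At 6–8 days (tumors 3–5-mm diameter, 2–3-mm thick), dye was given i.v. as a Cremophor emulsion (0.2 mL/20 g) at 1 or 2 μmol kg⁻¹. Red light followed 24 h later. Edema was scored 24 h after PDT as light (+), medium (++), important (+++) or extensive (++++).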

Mus musculus [2] = experiment: % EMT-6 tumor necrosis response induced in BALB/c mice after ZnPc and Photofrin-mediated photodynamic therapy (PDT) at a concentration of 1 uM/kg; assay type: functional
Mus musculus [3] = experiment: % EMT-6 tumor regression response induced in BALB/c mice after ZnPc and Photofrin-mediated photodynamic therapy (PDT) at a concentration of 2 umol/kg; assay type: functional
Method in brief: (§2)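 In male BALB/c mice (18–22 g), intradermal EMT-6 tumors on each hind thigh were grown 6–8 days to 3–5-mm diameter. Mice then received 1 or 2 μmol kg⁻¹ dye i.v. in Cremophor emulsion, with red-light exposure 24 h later. Scored as percent of animals showing complete tumor regression 3 weeks after PDT.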

EMT6 [4] = experiment: Drug dose required to kill 90% of cells(EMT-6 mammary tumor cell line) after 24 hr incubation with a fixed fluence of 2.4 J cm-2.; assay type: functional, Mus musculus
Method in brief: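 EMT-6 mouse mammary tumour cells were grown in Waymouth's medium with 15% FBS. They were seeded at 15 × 10³ per well overnight, then given dye (Cremophor emulsion diluted in Waymouth 1% FBS) for 1 or 24 h at 37 °C. Cells were rinsed and refed, then exposed to red light (λ > 590 nm, 10 mW cm⁻²) to 2.4 J cm⁻². MTT was read at 595 nm the next day. Dye-free cells set 100% survival.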

EMT6 [5] = experiment: Light dose required to kill 90% of cells(EMT-6 mammary tumor cell line) after 1 hr incubation with 1 uM concentration; assay type: functional, Mus musculus
Method in brief: (§3)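 EMT-6 cells were seeded at 15 × 10³ per well and incubated 1 or 24 h at 37 °C with 1 μM dye from Cremophor emulsion in Waymouth 1% FBS. They were rinsed, refed with 15% FBS, and given red light (10 mW cm⁻²) over 0.1–20 J cm⁻². After overnight incubation, viability was read by MTT (595 nm). LD₉₀ was extrapolated from survival curves, with eightfold replicates per light dose and at least three experiments.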

Mus musculus [6] = experiment: % EMT-6 tumor edema response induced in BALB/c mice after ZnPc and Photofrin-mediated photodynamic therapy (PDT) at a concentration of 2 umol/kg; Extensive; assay type: functional, organism-based; conditions: tested as the Zn salt or complex; method in brief: as §1
EMT6 [7] = experiment: Light dose required to kill 90% of cells(EMT-6 mammary tumor cell line) after 24 hr incubation with 1 uM concentration; assay type: functional, Mus musculus; method in brief: as §3
Mus musculus [8] = experiment: % EMT-6 tumor regression response induced in BALB/c mice after ZnPc and Photofrin-mediated photodynamic therapy (PDT) at a concentration of 1 uM/kg; assay type: functional; method in brief: as §2
Mus musculus [9] = experiment: % EMT-6 tumor edema response induced in BALB/c mice after ZnPc and Photofrin-mediated photodynamic therapy (PDT) at a concentration of 1 umol/kg; Important; assay type: functional, organism-based; conditions: tested as the Zn salt or complex; method in brief: as §1
Mus musculus [10] = experiment: % EMT-6 tumor edema response induced in BALB/c mice after ZnPc and Photofrin-mediated photodynamic therapy (PDT) at a concentration of 2 umol/kg; Important; assay type: functional, organism-based; conditions: tested as the Zn salt or complex; method in brief: as §1
Mus musculus [11] = species: Mus musculus; conditions: BALB/c, 2 umol/kg
EMT6 [12] = conditions: Mus musculus
Mus musculus [13] = experiment: % EMT-6 tumor edema response induced in BALB/c mice after ZnPc and Photofrin-mediated photodynamic therapy (PDT) at a concentration of 1 umol/kg; Light; assay type: functional, organism-based; conditions: tested as the Zn salt or complex; method in brief: as §1
Mus musculus [14] = experiment: % EMT-6 tumor necrosis response induced in BALB/c mice after ZnPc and Photofrin-mediated photodynamic therapy (PDT) at a concentration of 10 uM/kg; assay type: functional, organism-based; conditions: tested as the Zn salt or complex
Mus musculus [15] = experiment: % EMT-6 tumor edema response induced in BALB/c mice after ZnPc and Photofrin-mediated photodynamic therapy (PDT) at a concentration of 10 uM/kg; assay type: functional, organism-based; conditions: tested as the Zn salt or complex
Mus musculus [16] = experiment: % EMT-6 tumor regression response induced in BALB/c mice after ZnPc and Photofrin-mediated photodynamic therapy (PDT) at a concentration of 10 uM/kg; assay type: functional
[17] = test system: V-79 (Cricetulus griseus); experiment: Drug dose required to kill 90% of cells after 1 hr incubation with a fixed fluence of 2.4 J cm-2. (assay with Chinese hamster V-79 fibroblasts)
[18] = Mus musculus, tested as the Zn salt or complex

**Q.** For `Oc1ccc2c(c1)-c1nc-2nc2[n-]c(nc3nc(nc4[n-]c(n1)c1ccccc41)-c1ccccc1-3)c1ccccc21.[Zn+2]`, which Tumor response (Mus musculus [1]) is on record?
**A.** Extensive

**Q.** And the Tumor response (Mus musculus [2])?
**A.** 100%

**Q.** What about the Tumor response (Mus musculus [3]) of the same compound?
**A.** 25%

**Q.** And the LC90 (EMT6 [4])?
**A.** 120 nM

**Q.** And the LD90 (EMT6 [5])?
**A.** 0.4 J cm**-2

**Q.** And the Tumor response (Mus musculus [6])?
**A.** Extensive

**Q.** What about the LD90 (EMT6 [7]) of the same compound?
**A.** 0.15 J cm**-2

**Q.** What about the Tumor response (Mus musculus [8]) of the same compound?
**A.** 12%

**Q.** Which results are given for `Oc1cc2c(cc1O)-c1nc-2nc2[n-]c(nc3nc(nc4[n-]c(n1)c1ccccc41)-c1ccccc1-3)c1ccccc21.[Zn+2]`?
**A.** Tumor response (Mus musculus [2]): 62%; Tumor response (Mus musculus [3]): 0%; LC90 (EMT6 [4]): 300 nM; Tumor response (Mus musculus [9]): Important; LD90 (EMT6 [5]): 2.4 J cm**-2; LD90 (EMT6 [7]): 0.25 J cm**-2; Tumor response (Mus musculus [8]): 25%; Tumor response (Mus musculus [10]): Important

**Q.** How did the Tumor response (Mus musculus [11]) turn out when `[Zn+2].c1ccc2c(c1)-c1nc-2nc2[n-]c(nc3nc(nc4[n-]c(n1)c1ccccc41)-c1ccccc1-3)c1ccccc21` [(PHTHALOCYANINATO)ZINC(II)] was run?
**A.** inactive

**Q.** And the LC90 (EMT6 [12])?
**A.** inactive

**Q.** And the Tumor response (Mus musculus [3])?
**A.** 100%

**Q.** And the LC90 (EMT6 [4]; [18])?
**A.** inactive

**Q.** And the LD90 (EMT6 [5])?
**A.** 0.14 J cm**-2

**Q.** And the LD90 (EMT6 [7]; [18])?
**A.** inactive

**Q.** `Oc1ccc2c(c1)-c1nc-2nc2[n-]c(nc3nc(nc4[n-]c(n1)c1ccccc41)-c1ccc(O)cc1-3)c1ccc(O)cc21.[Zn+2]` was tested. Which LC90 (EMT6 [4]) did it give?
**A.** 800 nM

**Q.** What about the LD90 (EMT6 [5]) of the same compound?
**A.** 19 J cm**-2

**Q.** And the LD90 (EMT6 [7])?
**A.** 0.48 J cm**-2

**Q.** Which Tumor response (Mus musculus [2]) does the source give for `Oc1ccc2c(c1)-c1nc-2nc2[n-]c(nc3nc(nc4[n-]c(n1)c1ccccc41)-c1ccccc1-3)c1ccc(O)cc21.[Zn+2]` here?
**A.** 0%

**Q.** And the Tumor response (Mus musculus [3])?
**A.** 75%

**Q.** And the LC90 (EMT6 [4])?
**A.** 580 nM

**Q.** And the LD90 (EMT6 [5])?
**A.** 7.5 J cm**-2

**Q.** And the LD90 (EMT6 [7])?
**A.** 0.4 J cm**-2

**Q.** And the Tumor response (Mus musculus [13])?
**A.** Light

**Q.** What about the Tumor response (Mus musculus [8]) of the same compound?
**A.** 0%

**Q.** Which results are given for `Oc1ccc2c(c1)-c1nc-2nc2[n-]c(nc3nc(nc4[n-]c(n1)c1ccc(O)cc41)-c1ccc(O)cc1-3)c1ccc(O)cc21.[Zn+2]`?
**A.** Tumor response (Mus musculus [14]): inactive; Activity (Mus musculus [15]): inactive; LC90 (EMT6 [4]; [18]): inactive; LD90 (EMT6 [5]; [18]): inactive; Tumor response (Mus musculus [16]): 0%; LD90 (EMT6 [7]; [18]): inactive; LC90 [17]: >100000 nM

Source: ChEMBL document CHEMBL1131227, “Hydroxyphthalocyanines as potential photodynamic agents for cancer therapy” (1998)
